Twelve molecules from ChEMBL document CHEMBL4130566, “χ-Space Screening of Dermorphin-Based Tetrapeptides through Use of Constrained Arylazepinone and Quinolinone Scaffolds” (ACS Med Chem Lett, 2017) can be followed below.

Square brackets hold non-standard residues; d marks the D form. Peptide text beside a SMILES is read from it.

As usually defined, the IC50 is the point on the concentration scale where inhibition reaches its midpoint. A word on the IC25: it is the concentration needed for an effect of 25%. In general, Ki refers to a dissociation constant, usually derived from enzyme kinetics or from competition with a known ligand. Read a low Ki as higher affinity.

The target in test [1] is Mu-type opioid receptor (Mus musculus, UniProt P42866). In words: Displacement of [125I]-DAMGO from mouse FLAG-tagged Mu-type opioid receptor expressed in HEK293 cell membranes after 60 mins by gamma counting analysis. Put shortly:
(§1)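 Competitive radioligand displacement binding in HEK293 cells expressing MOP or DOP. The MOP-selective tracer is [125I]-DAMGO and the DOP-selective tracer is [125I]-Deltorphin II. Values are reported as IC50.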
(In general: Loss of bound radioactivity is the signal in a displacement assay; it reports binding, not function.)

Test [2] deals with T1, Delta-type opioid receptor (Mus musculus, UniProt P32300). In words: Displacement of [125I]-Deltorphin II from mouse FLAG-tagged delta-type opioid receptor expressed in HEK293 cell membranes after 60 mins by gamma counting analysis. Put shortly:
as §1

The target of test [3] is Mu-type opioid receptor (Cavia porcellus) (UniProt P97266). The test is described as follows: (§2) Agonist activity at mu-opioid receptor in guinea pig ileum assessed as inhibition of electrically induced contractions. The format is functional. The essentials:
(§3)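 Guinea pig ileum (GPI) serves as the MOP-representative tissue and mouse vas deferens (MVD) as the DOP-representative tissue. Values are reported as IC50.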

In test [4] the target is T1, Delta-type opioid receptor. The test is described as follows: Agonist activity at delta-type opioid receptor in mouse vas deferens assessed as inhibition of electrically stimulated contractions. The test is classed as functional. Put shortly:
as §3

Another test is filed under the species Mus musculus. The test is described as follows: Selectivity ratio of IC50 for mouse FLAG-tagged delta-type opioid receptor expressed in HEK293 cell membranes to IC50 for mouse FLAG-tagged Mu-type opioid receptor expressed in HEK293 cell membranes. The test is classed as cell-based.
Test [5] deals with Mu-type opioid receptor (Cavia porcellus) (UniProt P97266). The test is described as follows: Antagonist activity at mu-opioid receptor in guinea pig ileum assessed as inhibition of TAPP-induced reduction in electrically stimulated contractions. The test is classed as functional.
In test [6] the target is Delta-type opioid receptor (Mus musculus) (UniProt P32300). The test is described as follows: Antagonist activity at delta-type opioid receptor in mouse vas deferens assessed as inhibition of DPDPE-induced electrically stimulated contractions. The test is classed as functional.
In test [7] the target is T2, Mu-type opioid receptor (Cavia porcellus, UniProt P97266). Described as §2. The format is functional. Put shortly: as §3
In test [8] the target is T3, Mu-type opioid receptor (Rattus norvegicus, UniProt P33535). The test is described as follows: Displacement of [3H]-CTOP from Mu-type opioid receptor in Sprague-Dawley rat brain homogenate after 180 mins by scintillation counting.
Test [9] has as its target T4, Delta-type opioid receptor (Rattus norvegicus, UniProt P33533). The test is described as follows: Displacement of [H][p-ClPhe4]-DPDPE from delta-type opioid receptor in Sprague-Dawley rat brain homogenates after 180 mins by scintillation counting.
Test [10] deals with T2, Mu-type opioid receptor. The test is described as follows: Agonist activity at mu-opioid receptor in Hartley guinea pig ileum assessed as inhibition of electrically induced contractions after 3 mins post dose. The format is functional. The essentials:
as §3

Test [11] has as its target T1, Delta-type opioid receptor. The test is described as follows: Agonist activity at delta-type opioid receptor in ICR mouse vas deferens assessed as […] of electrically stimulated contractions after 3 mins post dose. The test is classed as functional.
The target in test [12] is Mu-type opioid receptor (Homo sapiens, UniProt P35372). In words: Binding affinity to Mu-type opioid receptor (unknown origin).
Test [13] concerns the target Delta-type opioid receptor (Homo sapiens, UniProt P41143). In words: Binding affinity to delta-type opioid receptor (unknown origin).
In test [14] the target is T3, Mu-type opioid receptor. In words: Displacement of [3H]naloxone from Mu-type opioid receptor in Sprague-Dawley rat brain membranes. The test is classed as cell membranes, Membrane.
The target of test [15] is T4, Delta-type opioid receptor. In words: Displacement of [3H][Ile5,6]-deltorphin II from delta-type opioid receptor in Sprague-Dawley rat brain membranes. The test is classed as cell membranes, Membrane.

T1 sequence (P32300 whole entry): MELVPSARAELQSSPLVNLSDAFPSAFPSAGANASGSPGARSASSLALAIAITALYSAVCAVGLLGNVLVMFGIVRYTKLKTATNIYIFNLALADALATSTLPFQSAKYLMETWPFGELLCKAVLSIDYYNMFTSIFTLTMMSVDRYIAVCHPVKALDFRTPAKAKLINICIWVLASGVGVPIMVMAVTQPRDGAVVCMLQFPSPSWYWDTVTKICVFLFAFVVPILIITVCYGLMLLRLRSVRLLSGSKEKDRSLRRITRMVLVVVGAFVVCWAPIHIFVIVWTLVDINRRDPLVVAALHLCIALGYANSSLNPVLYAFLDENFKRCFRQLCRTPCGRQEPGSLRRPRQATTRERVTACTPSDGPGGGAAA
Chain of Mu-type opioid receptor (Cavia porcellus) (P97266 whole entry): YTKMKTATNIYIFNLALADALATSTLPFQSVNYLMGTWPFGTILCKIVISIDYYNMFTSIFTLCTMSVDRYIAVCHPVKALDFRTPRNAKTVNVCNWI
T2 sequence (P97266 whole entry): as above
Chain of Mu-type opioid receptor (Mus musculus, UniProt P42866) (P42866 whole entry): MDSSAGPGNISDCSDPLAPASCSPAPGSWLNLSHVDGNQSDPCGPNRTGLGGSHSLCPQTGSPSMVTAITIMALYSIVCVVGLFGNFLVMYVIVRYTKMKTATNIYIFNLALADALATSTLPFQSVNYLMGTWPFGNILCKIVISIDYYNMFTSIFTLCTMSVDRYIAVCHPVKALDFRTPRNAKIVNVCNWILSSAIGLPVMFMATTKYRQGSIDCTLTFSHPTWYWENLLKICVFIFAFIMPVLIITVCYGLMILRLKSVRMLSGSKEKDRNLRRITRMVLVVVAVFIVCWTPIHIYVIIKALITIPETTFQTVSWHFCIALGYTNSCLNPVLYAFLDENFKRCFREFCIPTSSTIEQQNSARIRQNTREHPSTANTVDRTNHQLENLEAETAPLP
Chain of Delta-type opioid receptor (Mus musculus) (P32300 whole entry): as the sequence (P32300 whole entry) above
T3 sequence (P33535 whole entry): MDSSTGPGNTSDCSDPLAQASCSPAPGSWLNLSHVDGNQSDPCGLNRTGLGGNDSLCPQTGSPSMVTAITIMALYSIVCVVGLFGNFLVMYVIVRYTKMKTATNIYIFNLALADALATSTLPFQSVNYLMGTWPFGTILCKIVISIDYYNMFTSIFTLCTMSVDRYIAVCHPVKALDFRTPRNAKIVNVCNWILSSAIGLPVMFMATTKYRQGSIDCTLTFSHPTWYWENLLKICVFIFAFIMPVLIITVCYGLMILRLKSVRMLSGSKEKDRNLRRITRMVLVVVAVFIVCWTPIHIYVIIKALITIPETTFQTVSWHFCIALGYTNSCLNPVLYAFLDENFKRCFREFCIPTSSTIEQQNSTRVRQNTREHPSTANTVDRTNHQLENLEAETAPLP
T4 sequence (P33533 whole entry): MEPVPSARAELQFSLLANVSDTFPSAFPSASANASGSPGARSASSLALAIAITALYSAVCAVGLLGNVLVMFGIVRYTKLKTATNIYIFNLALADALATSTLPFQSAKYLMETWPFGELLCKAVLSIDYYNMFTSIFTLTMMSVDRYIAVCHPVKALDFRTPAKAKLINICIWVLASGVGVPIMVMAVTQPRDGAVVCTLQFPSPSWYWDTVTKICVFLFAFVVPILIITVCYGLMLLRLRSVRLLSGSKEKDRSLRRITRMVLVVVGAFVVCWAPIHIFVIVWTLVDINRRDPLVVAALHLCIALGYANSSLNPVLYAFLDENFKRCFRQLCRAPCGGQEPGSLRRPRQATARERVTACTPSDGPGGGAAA
Chain of Mu-type opioid receptor (Homo sapiens, UniProt P35372) (P35372 whole entry): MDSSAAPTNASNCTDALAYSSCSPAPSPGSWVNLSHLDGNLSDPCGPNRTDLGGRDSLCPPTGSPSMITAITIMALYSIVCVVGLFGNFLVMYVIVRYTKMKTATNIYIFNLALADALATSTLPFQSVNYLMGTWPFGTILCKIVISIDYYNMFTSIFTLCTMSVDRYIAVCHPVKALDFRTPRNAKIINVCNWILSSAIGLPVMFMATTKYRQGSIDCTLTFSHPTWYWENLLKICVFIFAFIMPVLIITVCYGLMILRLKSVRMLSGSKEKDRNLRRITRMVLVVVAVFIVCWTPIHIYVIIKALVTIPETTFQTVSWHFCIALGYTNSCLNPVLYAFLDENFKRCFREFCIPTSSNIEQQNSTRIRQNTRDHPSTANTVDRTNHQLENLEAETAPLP
Chain of Delta-type opioid receptor (Homo sapiens, UniProt P41143) (P41143 whole entry): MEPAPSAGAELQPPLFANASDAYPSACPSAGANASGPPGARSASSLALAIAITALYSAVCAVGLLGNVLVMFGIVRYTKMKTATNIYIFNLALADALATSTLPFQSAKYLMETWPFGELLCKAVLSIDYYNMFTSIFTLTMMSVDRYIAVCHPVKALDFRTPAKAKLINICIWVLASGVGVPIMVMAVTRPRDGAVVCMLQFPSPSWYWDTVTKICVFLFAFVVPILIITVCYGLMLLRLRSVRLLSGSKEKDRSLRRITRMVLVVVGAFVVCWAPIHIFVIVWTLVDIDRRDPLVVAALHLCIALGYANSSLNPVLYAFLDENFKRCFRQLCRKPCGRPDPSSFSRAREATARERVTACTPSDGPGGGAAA

In the case of `Cc1cc(O)cc(C)c1C[C@H](N)C(=O)N[C@H](CCCNC(=N)N)C(=O)N[C@H]1Cc2ccc(Br)cc2CN(CC(N)=O)C1=O`, the figures for the IC50 (on Mu-type opioid receptor [1]; in test [2]; in test [4]) were 0.76 nM, 60.7 nM and 8.51 nM, respectively. For the same molecule, in test [3], the 25% effect concentration (IC25) is 22 nM. The Ratio IC50 in the test listed under Mus musculus came to 80.

For the molecule `Cc1cc(O)cc(C)c1C[C@H](N)C(=O)N[C@H](C)C(=O)N[C@H]1Cc2ccc3ccccc3c2CN(CC(N)=O)C1=O`, the IC50 stood at 1.78 nM at Mu-type opioid receptor [1] and 167 nM in test [2]. For the same molecule, the Ke in test [5] is 2.88 nM; in test [6], 306 nM. In the test filed under Mus musculus, the Ratio IC50 is 94.

As to `C[C@@H](NC(=O)[C@@H](N)Cc1ccc(O)cc1)C(=O)N[C@@H](Cc1ccccc1)C(=O)NCC(=O)N[C@@H](Cc1ccc(O)cc1)C(=O)N1CCC[C@H]1C(=O)N[C@@H](CO)C(N)=O` [DERMORPHIN], on Mu-type opioid receptor [7], the IC50 worked out at 1.06 nM.

For `C[C@@H](NC(=O)[C@@H](N)Cc1ccc(O)cc1)C(=O)N[C@@H](Cc1ccccc1)C(=O)NCC(N)=O` (H-Y[dA]FG-NH2), the IC50 at Mu-type opioid receptor [8] worked out at 36.7 nM; in [9], 1250 nM; at Mu-type opioid receptor [10], 35 nM; in [11], 263 nM.

In the case of `Cc1cc(O)cc(C)c1C[C@H](N)C(=O)N(C)[C@H](C)C(=O)N[C@H]1Cc2c(ccc3ccccc23)CN(CC(N)=O)C1=O`, the IC50 on Mu-type opioid receptor [1] stood at 0.35 nM; in test [2], 1.47 nM; at Mu-type opioid receptor [7], 0.43 nM; in test [4], 1.09 nM. Also, in the test listed under Mus musculus, the Ratio IC50 was found to be 4.

With `Cc1cc(O)cc(C)c1C[C@H](N)C(=O)N[C@H](C)C(=O)N[C@H]1Cc2c(ccc3ccccc23)CN(CC(N)=O)C1=O`, the IC50 at Mu-type opioid receptor [1] was determined as 0.39 nM; in test [2] it was 2.07 nM; at Mu-type opioid receptor [7], 1.13 nM; in test [4], 0.86 nM. Moreover, the Ratio IC50 in the test listed under Mus musculus turned out to be 5.

With `Cc1cc(O)cc(C)c1C[C@H](N)C(=O)N[C@H](CCCN=C(N)N)C(=O)N[C@H]1Cc2ccccc2CN(CC(N)=O)C1=O`, the figures for the Ki (on Mu-type opioid receptor [12]; in test [13]) were 0.15 nM and 0.6 nM, respectively.

As for `Cc1cc(O)cc(C)c1C[C@H](N)C(=O)N[C@H](C)C(=O)N[C@H]1Cc2cc3ccccc3cc2CN(CC(N)=O)C1=O`, the results for the Ke in [5] and in [6] were 5.53 nM and 360 nM, respectively.

In the case of `C[C@@H](NC(=O)[C@@H](N)Cc1ccc(O)cc1)C(=O)N[C@H]1Cc2ccccc2CN(CC(N)=O)C1=O`, the IC50 was determined as 50.4 nM at Mu-type opioid receptor [7], 47.1 nM in test [4], 34.4 nM on Mu-type opioid receptor [14] and 15.8 nM in test [15].

Turning to `Cc1cc(O)cc(C)c1C[C@H](N)C(=O)N[C@H](CCCNC(=N)N)C(=O)N[C@H]1Cc2ccc3ccccc3c2CN(CC(N)=O)C1=O`, the IC50 at Mu-type opioid receptor [1] is 2.19 nM; in [2] it was 153 nM; at Mu-type opioid receptor [7], 21.4 nM; in test [4], 114 nM. Besides, the Ratio IC50 in the test listed under Mus musculus came out at 70.

Regarding `Cc1cc(O)cc(C)c1C[C@H](N)C(=O)N[C@H](CCCNC(=N)N)C(=O)N[C@H]1Cc2ccccc2N(CC(N)=O)C1=O`, the IC50 at Mu-type opioid receptor [1] is 1.62 nM; in test [2], 630 nM; in test [4] it was 90.5 nM. In addition, the IC35 in [3] came out at 33.7 nM. In addition, the Ratio IC50 in the test listed under Mus musculus is 389.

On to `Cc1cc(O)cc(C)c1C[C@H](N)C(=O)N[C@H](CCCNC(=N)N)C(=O)N[C@H]1Cc2c(ccc3ccccc23)CN(CC(N)=O)C1=O`, for which the 50% inhibitory concentration (IC50) on Mu-type opioid receptor [1] amounted to 0.33 nM; in [2], 1 nM; on Mu-type opioid receptor [7], 0.252 nM; in test [4], 1.42 nM. In addition, the Ratio IC50 in the test listed under Mus musculus amounted to 3.
